This is an account of results in ChEMBL document CHEMBL3124904, “Second-generation derivatives of the eukaryotic translation initiation inhibitor pateamine A targeting eIF4A as potential anticancer agents” (Bioorg Med Chem, 2014).

The source made the active and inactive calls. The calls are words filed in the database; no cut-off is given here.

One may read the IC50 as the midpoint of a concentration-inhibition curve.

Data set [1] can be described thus: Half life in RPMI media at 1 uM by HPLC analysis. Format: physicochemical. In short, it runs like this: (§1)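 Compound added from DMSO stock to pre-heated RPMI 1640 (1.8 mL) plus 0.2 mL human AB male serum or FBS, or to 2 mL RPMI alone, at final 1 or 10 μM. Samples analysed by HPLC at pH 9.5 (formic acid/ammonia in acetonitrile/water), with conversion taken from the substrate/internal standard peak ratio. Run in triplicate; half-lives ± SD.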

Data set [2] in a line: Half life in RPMI media at 10 uM by HPLC analysis in presence of fetal bovine serum. Format: ADME. As to conditions: cattle. In a few lines:
as §1

A short description of data set [3]: Half life in RPMI media at 1 uM by HPLC analysis in presence of human blood serum. Format: ADME. In short, it runs like this: as §1
Data set [4] is described as follows: Selectivity ratio of IC50 for MEF to IC50 for human SK-MEL-2 cells. Format: cell-based. As to conditions: mouse (MEF) and human (SK-MEL-2 cells), MEF and SK-MEL-2 cells; read-out: Ratio IC50.
A short description of data set [5]: Selectivity ratio of IC50 for MEF to IC50 for human HeLa cells. Format: cell-based. The conditions noted are these: mouse (MEF) and human (HeLa cells), read-out: Ratio IC50.
Data set [6] deals with SK-MEL-2. Put plainly: Selectivity ratio of IC50 for human SK-MEL-2 cells in presence of 5% FBS to IC50 for human SK-MEL-2 cells in presence of 10% FBS. Format: functional.
The species entered for data set [7] is Oryctolagus cuniculus. The data set is described as follows: Inhibition of cap-independent HCV-IRES-induced translation in rabbit reticulocyte lysate at 500 nM after 1.5 hrs by luciferase reporter gene assay. The class given is functional. In a few lines: (§2)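 Capped bicistronic reporter mRNA: cap-dependent firefly luciferase first cistron, HCV IRES-driven Renilla second cistron. Transcribed in vitro with SP6 from the BamHI-linearised plasmid. 200 ng RNA translated in rabbit reticulocyte lysate with 70 mM KCl, 2 mM DTT, RNasin and compound in DMSO (5% v/v final), 30 °C for 1.5 h. Dual luciferase readout. Duplicates, 4 independent assays, mean IC50 by curve fit.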
(In general: Reporter assays use an easily measured gene product as a stand-in for the process of interest.)

The nature of data set [8]: Binding affinity to eIF4A1/2 in rabbit reticulocyte lysate assessed as inhibition of cap-dependent translation after 1.5 hrs by dual luciferase reporter gene assay. Details: species or system Oryctolagus cuniculus. In short, it runs like this:
as §2

Data set [9] concerns SK-MEL-2. Put plainly: Antiproliferative activity against human SK-MEL-2 cells after 72 hrs by MTT assay in presence of 10% FBS. The class given is functional, cell-based. The conditions noted are these: SK-MEL-2, 72 h. In short, it runs like this: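 HeLa and SK-MEL2 grown in DMEM, Jurkat in RPMI 1640, each with 10% FBS and penicillin-streptomycin, at 37 °C and 5% CO2. Adherent cells seeded at 2000/well and left to recover overnight; Jurkat seeded at 5000/well with no recovery. Compound added in DMSO (0.1% final), then 72 h incubation and MTT readout.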

Data set [10] can be described thus: Antiproliferative activity against BAEC assessed as DNA synthesis level after 24 hrs by thymidine incorporation assay. The conditions noted are these: Bos taurus. In short, it runs like this: (§3)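 Cells kept at 37 °C, 5% CO2 with penicillin-streptomycin and 10% FBS. Adherent lines seeded at 2000 cells/well and left to recover overnight; Jurkat seeded at 5000 cells/well with no recovery period. Compound added in DMSO (0.1% final, vehicle-only control) at 0.001–100 nM over 10 wells. DNA synthesis read out after 24 h. Mean IC50 from at least 3 independent assays.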
(In general: Uptake of a labelled nucleoside into DNA is a usual measure of proliferation.)

Data set [11] deals with RKO. Put plainly: Antiproliferative activity against human RKO cells assessed as DNA synthesis level after 24 hrs by thymidine incorporation assay. Format: functional, cell-based. In short, it runs like this:
as §3

Data set [12] addresses T1, DNA polymerase alpha catalytic subunit (Homo sapiens, UniProt P09884).
T1 sequence (P09884 whole entry): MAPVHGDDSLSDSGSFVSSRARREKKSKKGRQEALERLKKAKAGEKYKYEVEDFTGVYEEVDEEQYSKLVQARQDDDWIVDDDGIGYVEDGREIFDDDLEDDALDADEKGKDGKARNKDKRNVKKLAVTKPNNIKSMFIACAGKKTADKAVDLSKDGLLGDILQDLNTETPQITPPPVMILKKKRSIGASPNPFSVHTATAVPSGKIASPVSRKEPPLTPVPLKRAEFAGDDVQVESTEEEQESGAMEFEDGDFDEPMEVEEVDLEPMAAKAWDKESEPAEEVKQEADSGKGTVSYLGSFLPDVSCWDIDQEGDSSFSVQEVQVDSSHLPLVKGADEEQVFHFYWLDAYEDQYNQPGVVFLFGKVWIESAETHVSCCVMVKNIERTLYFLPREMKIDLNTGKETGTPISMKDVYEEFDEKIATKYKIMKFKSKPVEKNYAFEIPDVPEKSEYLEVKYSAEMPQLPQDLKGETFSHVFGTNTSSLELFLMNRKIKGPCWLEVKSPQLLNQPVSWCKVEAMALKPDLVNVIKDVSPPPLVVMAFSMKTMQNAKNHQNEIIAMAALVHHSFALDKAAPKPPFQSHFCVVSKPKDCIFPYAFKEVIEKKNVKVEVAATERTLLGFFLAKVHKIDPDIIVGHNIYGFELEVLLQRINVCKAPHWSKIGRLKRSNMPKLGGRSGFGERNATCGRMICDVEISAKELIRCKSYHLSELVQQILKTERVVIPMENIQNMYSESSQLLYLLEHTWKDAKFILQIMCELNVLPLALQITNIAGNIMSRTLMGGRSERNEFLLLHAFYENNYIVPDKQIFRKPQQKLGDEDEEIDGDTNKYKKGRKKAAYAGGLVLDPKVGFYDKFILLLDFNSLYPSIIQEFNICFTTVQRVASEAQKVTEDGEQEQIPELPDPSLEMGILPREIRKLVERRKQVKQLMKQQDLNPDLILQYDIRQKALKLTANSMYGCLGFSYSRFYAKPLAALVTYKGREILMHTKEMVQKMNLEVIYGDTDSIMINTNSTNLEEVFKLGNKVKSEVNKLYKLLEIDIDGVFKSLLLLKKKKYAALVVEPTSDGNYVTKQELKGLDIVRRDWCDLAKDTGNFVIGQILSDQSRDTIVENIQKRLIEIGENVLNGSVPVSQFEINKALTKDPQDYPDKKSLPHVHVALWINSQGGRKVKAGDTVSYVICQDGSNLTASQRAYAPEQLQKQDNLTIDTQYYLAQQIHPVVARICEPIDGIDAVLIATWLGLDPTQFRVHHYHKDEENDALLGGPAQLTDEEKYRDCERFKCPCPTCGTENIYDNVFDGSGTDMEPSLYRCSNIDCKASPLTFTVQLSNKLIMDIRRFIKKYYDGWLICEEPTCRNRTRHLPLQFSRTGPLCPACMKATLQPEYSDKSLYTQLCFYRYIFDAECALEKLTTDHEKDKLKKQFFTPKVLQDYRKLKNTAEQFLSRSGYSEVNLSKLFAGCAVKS
The data set is described as follows: Inhibition of DNA polymerase-alpha (unknown origin) assessed as incorporation of Br(d)UTP by colorimetric analysis.

Regarding `CC(/C=C/C(C)=C/[C@@H]1Cc2nc(cs2)CCCCC(=O)O[C@@H](C)C/C(C)=C/C=C\C(=O)O1)=C\CN(C)C`, the t1/2 came to 5.11 h in data set [1], 12.5 h in data set [2] and 24 h in [3]. The selectivity ratio in [4] and in [5] was 5 in each case. Further, the “Ratio IC50” value in [6] is listed as 2. For the same compound, the inhibition result in data set [7] was “inactive”. The IC50 worked out at 21.5 nM in [8]; 13 nM in data set [9]; 1.97 nM in data set [10]; 1.2 nM in data set [11]; 3000 nM in data set [12].
